From article PMC3003407 (The Journal of Biological Chemistry, 2010)
pKd: −log10 of the molar value.

Legend:
[1] = target: human plasma fibronectin (human); experiment: ELISA
[2] = target: FN (Homo sapiens, UniProt P02751); experiment: Competition of 0.3 nM b-FUD binding to adsorbed FN; conditions: 1000 nM competitor
Procedure, shortened: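 Wells coated overnight at 4 °C with 10 μg/ml (40 nM) FN, then blocked with 5% BSA in TBST. 0.3 nM biotinylated FUD was added together with competitor in TBST plus 0.1% BSA for 2 h. Detection used alkaline phosphatase–streptavidin (1:20,000, 1 h), 4-nitrophenyl phosphate (1 mg/ml, TBS pH 9.0) and A405. Triplicates, background-subtracted, expressed relative to b-FUD alone.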

[3] = target: recombinant human N-terminal 70-kDa fibrin- and gelatin-binding fragment of fibronectin (N-9FNI, residues 32-608) (human) (UniProt P02751); experiment: ITC

For “FUD i29/30 (single alanine inserted between Ile-29 and Asp-30) (domain or fragment)”, the percent competition at 10 μM [1] was 20%.
In the case of “N-^5FNI: Recombinant FN fibrin-binding fragment, residues 32–290”, the “competition with b-FUD for binding to FN” value [2] was “minor degree”.
For “functional upstream domain (FUD) of Streptococcus pyogenes F1 adhesin, recombinant, 56 residues with tails (domain or fragment)”, the pKd [3] was 8.28.
